Assay [1] addresses T1, Tubulin (Sus scrofa) (UniProt P02554+P02550). The assay is described as follows: Inhibition of porcine tubulin polymerization at 3 uM incubated for 1 min by fluorescence based assay. The class given is protein assay.
The target of assay [2] is Cyclin-dependent kinase 4/cyclin D1 (Homo sapiens) (UniProt P11802+P24385). The assay is described as follows: Inhibition of recombinant human N-terminal GST-tagged CDK4 (S4 to E303 residues)/Cyclin D1 (Q4 to I295 residues) expressed in sf9 cells at 10 uM using RBCTF as substrate measured after 1 hr by ADP-glo luminescence assay relative to control. For orientation: In ADP-Glo the light output rises with the ADP produced.

Assay [3] concerns the target Cyclin-dependent kinase 4/cyclin D1 (Homo sapiens, UniProt P11802). The assay is described as follows: Inhibition of recombinant human N-terminal GST-tagged CDK4 (S4 to E303 residues)/Cyclin D1 (Q4 to I295 residues) expressed in sf9 cells using RBCTF as substrate measured after 1 hr by ADP-glo luminescence assay. The method in brief: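 ADP-Glo luminescence assay of Cdk4–cyclin D1 with RBCTF substrate, 200 ng enzyme, ATP 125 µM (2.5x working mix), Tris/MgCl2/BSA/DTT/MnCl2 buffer, 1 h at 21°C, then two 40-min reagent steps. IC50 from a four-parameter variable-slope sigmoidal fit of inhibition against concentration; mean ± SD from three independent experiments.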

Assay [4] deals with CDK2/Cyclin A2 (Homo sapiens, UniProt P24941). The assay is described as follows: Inhibition of human full length N-terminal GST-fused CDK2 (M1 to L298 residues)/human full length Cyclin-A2 (M1 to L432 residues) expressed in Sf9 cells using histone H1 as substrate measured after 1 hr by ADP-glo luminescence assay.
For assay [5], the target named is Cyclin-dependent kinase 1/cyclin B1 (Homo sapiens, UniProt P06493). The assay is described as follows: Inhibition of recombinant human N-terminal GST/His6-tagged CDK1 (M1 to M297 residues)/CyclinB1 (M1 to V433 residues) expressed in Sf9 insect cells using RBCTF as substrate measured after 1 hr by ADP-glo luminescence assay.
Assay [6] deals with CDK9/cyclin T1 (Homo sapiens, UniProt P50750). The assay is described as follows: Inhibition of N-terminal GST-HIS6 fusion protein tagged human full length CDK9 (M1 to F372 residues)/N-terminal HIS6-fused human Cyclin-T1 (M1 to K726 residues) expressed in Sf9 cells using RBCTF as substrate measured after 1 hr by ADP-glo luminescence assay.
Assay [7] deals with CDK6/cyclin D1 (Homo sapiens, UniProt Q00534). The assay is described as follows: Inhibition of CDK6/cyclin D1 (unknown origin) using RBER-CHKtide as substrate measured after 1 hr by ADP-glo luminescence assay. The class given is protein-complex assay. The method in brief: (§1)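 ADP-Glo kinase assay with 200 ng Cdk-cyclin enzyme, ATP (125 µM in 2.5x mix) and 25 µg substrate (RBCTF or RBER-CHKtide, per Cdk). Buffer: Tris, MgCl2, BSA, DTT, MnCl2 cofactor, DMSO. Reaction 1 h at 21°C; ADP-Glo 40 min, then detection reagent 40 min. Luminescence read. IC50 by 4-parameter fit; three independent experiments.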

The target of assay [8] is T2, Cytochrome P450 1A1 (Homo sapiens, UniProt P04798).
T2 sequence (P04798 whole entry): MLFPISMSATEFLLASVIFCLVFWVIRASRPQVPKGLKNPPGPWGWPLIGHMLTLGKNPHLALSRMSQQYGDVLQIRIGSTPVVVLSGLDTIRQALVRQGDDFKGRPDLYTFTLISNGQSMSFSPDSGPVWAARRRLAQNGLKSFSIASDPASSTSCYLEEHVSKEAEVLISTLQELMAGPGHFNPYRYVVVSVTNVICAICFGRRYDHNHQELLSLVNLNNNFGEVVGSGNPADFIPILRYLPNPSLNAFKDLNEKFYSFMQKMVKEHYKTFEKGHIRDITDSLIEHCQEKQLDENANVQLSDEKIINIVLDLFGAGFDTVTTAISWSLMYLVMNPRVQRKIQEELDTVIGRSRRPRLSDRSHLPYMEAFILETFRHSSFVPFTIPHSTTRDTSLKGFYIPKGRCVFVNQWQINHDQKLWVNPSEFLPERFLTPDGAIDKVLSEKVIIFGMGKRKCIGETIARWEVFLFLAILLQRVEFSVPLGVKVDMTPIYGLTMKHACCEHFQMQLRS
The assay is described as follows: Inhibition of recombinant human CYP1A1 expressed in baker's yeast-derived microsomes using 7-ethoxyresorufin as substrate by fluorescence assay. The class given is ADME.

The target of assay [9] is T3, Cytochrome P450 1A2 (Homo sapiens, UniProt P05177).
T3 sequence (P05177 whole entry): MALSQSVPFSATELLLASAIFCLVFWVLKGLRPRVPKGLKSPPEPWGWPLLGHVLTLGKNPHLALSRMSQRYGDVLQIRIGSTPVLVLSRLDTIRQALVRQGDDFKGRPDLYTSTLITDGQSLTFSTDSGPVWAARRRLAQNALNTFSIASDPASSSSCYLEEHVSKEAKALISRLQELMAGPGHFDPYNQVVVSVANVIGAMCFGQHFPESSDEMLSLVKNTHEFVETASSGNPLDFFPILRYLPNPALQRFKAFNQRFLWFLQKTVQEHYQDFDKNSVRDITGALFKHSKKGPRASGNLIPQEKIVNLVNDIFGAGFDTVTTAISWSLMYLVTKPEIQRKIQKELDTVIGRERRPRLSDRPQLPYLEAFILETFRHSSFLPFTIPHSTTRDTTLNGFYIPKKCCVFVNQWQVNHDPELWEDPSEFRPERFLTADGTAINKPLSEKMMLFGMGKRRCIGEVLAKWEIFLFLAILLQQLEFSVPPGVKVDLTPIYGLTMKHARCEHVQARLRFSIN
The assay is described as follows: Inhibition of recombinant human CYP1A2 expressed in baker's yeast-derived microsomes using 3-cyano-7-ethoxycoumarin as substrate by fluorescence assay. The class given is ADME.

For assay [10], the target named is T4, Cytochrome P450 1B1 (Homo sapiens, UniProt Q16678).
T4 sequence (Q16678 whole entry): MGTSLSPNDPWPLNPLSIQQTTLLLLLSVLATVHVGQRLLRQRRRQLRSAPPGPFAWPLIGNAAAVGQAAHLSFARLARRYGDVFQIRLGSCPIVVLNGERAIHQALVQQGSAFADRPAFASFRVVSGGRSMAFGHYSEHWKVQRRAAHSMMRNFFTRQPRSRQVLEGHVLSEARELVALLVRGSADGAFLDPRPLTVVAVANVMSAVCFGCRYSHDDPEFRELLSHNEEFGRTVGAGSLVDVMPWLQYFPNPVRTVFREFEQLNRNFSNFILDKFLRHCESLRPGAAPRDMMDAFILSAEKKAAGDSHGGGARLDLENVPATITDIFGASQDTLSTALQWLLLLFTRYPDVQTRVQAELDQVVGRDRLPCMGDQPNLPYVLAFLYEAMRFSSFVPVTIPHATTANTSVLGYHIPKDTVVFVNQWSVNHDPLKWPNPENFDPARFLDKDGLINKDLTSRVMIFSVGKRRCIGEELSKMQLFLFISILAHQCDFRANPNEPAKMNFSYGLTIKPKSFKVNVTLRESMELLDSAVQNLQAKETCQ
The assay is described as follows: Inhibition of recombinant human CYP1B1 expressed in baker's yeast-derived microsomes using 7-ethoxyresorufin as substrate by fluorescence assay.

Assay [11] has as its target T1, Tubulin (Sus scrofa). The assay is described as follows: Inhibition of porcine tubulin polymerization at 5 uM incubated for 1 min by fluorescence based assay. The class given is protein assay. The method in brief:
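Compounds added from 10x stocks in duplicate and warmed at 37°C ≤1 min. Ice-cold tubulin pre-mix then added. Fluorescent reporter read at ex 360/em 460 nm for 60 min. Paclitaxel served as enhancer control, CaCl2 as inhibitor control.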

Assay [12] concerns A549. The assay is described as follows: cells. Particulars: Homo sapiens, A549, 72 h.
In assay [13] the test system is Calu-1. The assay is described as follows: cells. The settings on record: Homo sapiens, Calu-1, 72 h.
In assay [14] the test system is MDA-MB-468. The assay is described as follows: cells. The settings on record: Homo sapiens, MDA-MB-468, 72 h.
For assay [15], the system named is T47D. The assay is described as follows: cells. Particulars: Homo sapiens, 72 h.
In assay [16] the target is CDK9/cyclin T1 (Homo sapiens) (UniProt O60563+P50750). The assay is described as follows: Inhibition of N-terminal GST-HIS6 fusion protein tagged human full length CDK9 (M1 to F372 residues)/N-terminal HIS6-fused human Cyclin-T1 (M1 to K726 residues) expressed in Sf9 cells at 10 uM using RBCTF as substrate measured after 1 hr by ADP-glo luminescence assay relative to control. The method in brief:
as §1

This is an account of results in ChEMBL document CHEMBL4480390, “Cink4T, a quinazolinone-based dual inhibitor of Cdk4 and tubulin polymerization, identified via ligand-based virtual screening, for efficient anticancer therapy” (Eur J Med Chem, 2019).

The term inhibition denotes how much of the control response was suppressed. In general, IC50 refers to the point on the concentration scale where inhibition reaches its midpoint. As usually defined, the EC50 is the concentration giving half of the maximal effect. A high value points to lower potency in that assay.

Activity calls are given as the source filed them. The rule behind the calls is not given here. Where only a bound is given, the exact number is not on record here.

`CC[C@]1(O)C[C@@H]2CN(CCc3c([nH]c4ccccc34)[C@@](C(=O)OC)(c3cc4c(cc3OC)N(C)[C@H]3[C@@](O)(C(=O)OC)[C@H](OC(C)=O)[C@]5(CC)C=CCN6CC[C@]43[C@@H]65)C2)C1`: in assay [1], the inhibition entry was “Active”.

`CC(=O)O[C@H]1C(=O)[C@@]2(C)[C@H]([C@H](OC(=O)c3ccccc3)[C@]3(O)C[C@H](OC(=O)[C@H](O)[C@@H](NC(=O)c4ccccc4)c4ccccc4)C(C)=C1C3(C)C)[C@]1(OC(C)=O)CO[C@@H]1C[C@@H]2O`: the inhibition entry in assay [1] was “inactive”.

Take `COc1ccccc1NC(=O)COc1ccc(-c2nc3ccccc3c(=O)[nH]2)cc1OC`: in [2], the inhibition was determined as 89%. Further, the IC50 in [3] was 1.5 µM; in [4], more than 50 µM; in [5] it was more than 50 µM; in [6], more than 100 µM; in [7], more than 100 µM; in assay [8], more than 5 µM. In addition, the IC50 in assay [9] and in assay [10] was more than 5 µM each time. The inhibition entry in [11] is “Active”. The EC50 in assay [12] is 3 µM; in assay [13], 6 µM; in assay [14], more than 50 µM; in assay [15], 4 µM.

On to `COc1ccc(-c2nc3ccccc3c(=O)[nH]2)cc1OCC(=O)NC1CCCCC1`, for which the inhibition in [2] came to 76%; in assay [16], 8%. For the same compound, the IC50 is 3.8 µM in assay [3]; more than 100 µM in [4]; more than 50 µM in assay [5]; more than 50 µM in [6]; more than 100 µM in [7]; more than 5 µM in assay [8]. The IC50 in assay [9] and in assay [10] was more than 5 µM each time. For the same compound, the inhibition entry in [11] is “Active”. Further, the half-maximal effective concentration (EC50) in assay [12] was 7.5 µM; in [13], 9.8 µM; in [14], more than 50 µM; in assay [15] it was 8.2 µM.
